What was measured:
[1] = target: T1, NFR5 ectodomain (Lotus japonicus, UniProt Q70KR1); assay: BLI binding of NFR5 ectodomain; settings: analyte 100 to 1.56 µM
T1 sequence (Q70KR1 29-242): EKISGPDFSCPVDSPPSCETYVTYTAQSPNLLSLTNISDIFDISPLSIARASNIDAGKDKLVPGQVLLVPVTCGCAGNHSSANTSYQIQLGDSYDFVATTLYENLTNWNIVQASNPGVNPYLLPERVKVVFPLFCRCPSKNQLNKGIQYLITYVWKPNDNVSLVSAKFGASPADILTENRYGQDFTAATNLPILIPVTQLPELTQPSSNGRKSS

[2] = target: T2, engineered LYS11 (ENG-LYS11) (Lotus japonicus, UniProt D3KTZ8); assay: BLI binding of engineered LYS11 ectodomain; settings: ENG-LYS11, analyte 100 to 1.56 µM
T2 sequence (D3KTZ8 28-247): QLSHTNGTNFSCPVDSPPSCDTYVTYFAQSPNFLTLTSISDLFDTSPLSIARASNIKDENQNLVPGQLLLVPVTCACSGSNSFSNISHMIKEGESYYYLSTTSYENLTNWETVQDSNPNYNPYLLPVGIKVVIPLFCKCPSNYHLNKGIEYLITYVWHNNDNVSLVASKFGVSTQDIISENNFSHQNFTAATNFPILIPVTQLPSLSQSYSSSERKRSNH

[3] = target: T3, CERK1 (Arabidopsis thaliana, UniProt A8R7E6); assay: BLI kinetics of CERK1 ectodomain binding to chitin fragment
T3 sequence (A8R7E6 24-232 limits assumed): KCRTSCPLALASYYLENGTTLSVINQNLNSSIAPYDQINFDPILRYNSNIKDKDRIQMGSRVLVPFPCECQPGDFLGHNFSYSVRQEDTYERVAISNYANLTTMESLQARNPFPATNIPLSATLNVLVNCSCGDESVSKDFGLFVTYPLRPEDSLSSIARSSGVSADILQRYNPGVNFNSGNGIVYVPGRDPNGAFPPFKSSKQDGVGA

[4] = target: T4, NFP (Medicago truncatula, UniProt Q0GXS4); assay: MST steady-state binding to fluorescently labeled NFP; settings: ligand 0.6 to 20,000 nM, NFP 12.5 to 50 nM
T4 sequence (Q0GXS4 28-246): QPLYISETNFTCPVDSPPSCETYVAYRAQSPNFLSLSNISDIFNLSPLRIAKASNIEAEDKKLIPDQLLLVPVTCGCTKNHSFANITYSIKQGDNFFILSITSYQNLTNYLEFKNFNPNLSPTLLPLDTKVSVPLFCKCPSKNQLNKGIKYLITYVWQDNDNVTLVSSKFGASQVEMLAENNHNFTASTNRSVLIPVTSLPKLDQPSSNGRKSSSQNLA
In short: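 Microscale thermophoresis using NHS blue dye-labelled NFP ectodomain (insect cell-expressed) held at a constant 12.5–50 nM. Ligands were S. meliloti succinoglycan (EPS-I) and maltodextrin, each titrated from 0.6 to 20,000 nM. Steady-state binding signal was recorded.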

| Molecule | Kd [1] | Kd [2] | binding kinetics [3] | binding to NFP [4] |
| --- | --- | --- | --- | --- |
| N[C@H]1[C@H](O[C@H]2[C@H](O)[C@@H](N)[C@H](O[C@H]3[C@H](O)[C@@H](N)[C@H](O[C@H]4[C@H](O)[C@@H](N)[C@H](O[C@H]5[C@H](O)[C@@H](N)C(O)O[C@@H]5CO)O[C@@H]4CO)O[C@@H]3CO)O[C@@H]2CO)O[C@H](CO)[C@@H](O)[C@@H]1O (some centres unmarked) [CO5, chitopentaose] | does not bind | completely lost the ability to bind | fast association and dissociation rates | – |
| S. meliloti succinoglycan [EPS-I] | – | – | – | unable to bind |
| maltodextrin | – | – | – | unable to bind |
